# The list is not random: actives were taken first. Their share in the collection is about 5.4%.
# Mdm2-MdmX inh: human Mdm2/MdmX binding inhibition; AID 485346; 330,000 tested, 3% active; SaOS-2 split-luciferase Mdm2/MdmX complementation, luminescence; O15151+Q00987; inhibition, % at 8 µM;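 active means inhibition of at least 50% at 8 µM in the primary screen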
# CSC inhib: blocks cancer stem cells. inhibition, % at 7.5 µM. 300,000 tested, 1.1% active. cancer stem cell-like cells viability, luminescence; in the data active means inhibition above about 75%; inconclusive means no clear call, values can overlap the other calls; tested in HMLE shEcad cells
# T cruzi inh: blocks replication of Trypanosoma cruzi. T. cruzi beta-gal in NIH3T3, luminescence, 90 h. inhibition, % (no concentration beside the values). 300,000 tested, 1.4% active. AID 1885;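 active means mean inhibition across valid replicates above about 55%, limit read from the data; inconclusive means mean below that limit but half or more replicates reach it; inactive means mean below it, under half of replicates reach it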;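 further: signal also drops with host cell toxicity which is not excluded here; higher percent means less beta-gal luminescence so fewer parasites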
#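 assay system = mouse NIH/3T3 fibroblasts infected with β-gal-expressing T. cruzi Tulahuen C4 | input = 5,000 NIH/3T3 host cells per well | buffer or medium = DMEM plus 2% FBS | timing = 3 h host attachment, then at least 90 h co-culture | measured by = GalScreen luminescence, 60 min | evaluation = luminescence reflecting intracellular parasite burden, expressed as percent inhibition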
# SKKanGAS inh: inhibitors of SKKanGAS S. pyogenes growth in kanamycin (SK-promoter or general growth effect); BacTiter-Glo, 6 h; inhibition, % at 7.5 µM; 300,000 tested, 1.3% active; AID 1662;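 active means mean replicate score, as percent of positive control median, at least 50; inconclusive means mean below 50 but one replicate at or above 50; inactive means mean and every replicate below 50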;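 further: strain carries kanamycin resistance gene driven by streptokinase promoter and grows in 40 µg/ml kanamycin; loss of luminescence reflects streptokinase promoter inhibition or plain growth inhibition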
# aSyn UTR inh: 5' untranslated region of α-synuclein, MLPCN primary screen; alpha-synuclein 5'UTR reporter, inhibitor activity; inhibition, % (tested at 7.5 µM); 300,000 tested, 0.82% active; in the data active means inhibition above about 60%; inconclusive means no clear call, values can overlap the other calls;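 further: H4 neuroglioblastoma cells stably carrying SNCA 5'UTR luciferase fusion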
# Mdm2-MdmX conf: confirmation of human Mdm2/MdmX interaction inhibitors; shares compounds with Mdm2-MdmX inh; Mdm2-MdmX binding, luminescent assay; inhibition, % at 8 µM; 10,000 tested, 55% active; AID 489028; in the data active means inhibition above about 40%
# Full FLuc ctr: counter-screen for Mdm2/MdmX inhibitors: full-length luciferase. shares compounds with Mdm2-MdmX inh. SaOS-2 full-length luciferase counterscreen, luminescence. inhibition, % at 8 µM. 6,200 tested, 77% active;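 active means mean inhibition at 8 µM reaching about 37%, which flags the compound as non-specific, limit read from the data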;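 further: p53-null SaOS-2 cells with luciferase driven by a doxycycline-inducible promoter; compound on cells about two nights before reading with doxycycline added after day one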
# Numbers stand for hits; . = inactive; ? = inconclusive; / = no result shown.
SMILES,Mdm2-MdmX inh,CSC inhib,T cruzi inh,SKKanGAS inh,aSyn UTR inh,Mdm2-MdmX conf,Full FLuc ctr
C[C@H]1CCC[C@@H](O)CCC/C=C/c2cc(O)cc(O)c2C(=O)O1,.,/,.,.,.,/,/
CC1(C)C[C@H]2C=C(C=O)[C@]3(C=O)C[C@]3(C)[C@H]2C1,100,.,?,.,117,100,.
Cc1ccc(CNCCc2ccccc2F)cc1,.,.,.,.,.,/,/
C=C1C(=O)[C@@]23C[C@H]4[C@@H]5[C@@]6(C)CCC[C@@]57[C@@H]2[C@@H](O)[C@@H]1C[C@H]3[C@H]7N4C6,100,.,.,.,.,90,52
CCOC(=O)C1(c2ccccc2)CCN(CCC(C#N)(c2ccccc2)c2ccccc2)CC1,63,.,.,.,.,.,/
FC(F)(F)c1ccccc1N1CC1c1ccncc1 (stereo not drawn),.,/,.,.,.,/,/
CNc1ccc2oc(C[C@H]3O[C@@]4(CC[C@H]3C)O[C@H]([C@H](C)C(=O)c3ccc[nH]3)[C@H](C)C[C@H]4C)nc2c1C(=O)O,100,106,.,107,117,98,52
O=C1NC(=O)N(Cc2ccccc2)C(=O)/C1=C\C=C\c1ccco1,66,?,.,.,.,.,/
O=C(O)CCC(=O)NCCC1=c2ccccc2=N/C1=C\c1c(O)n(Cc2ccc(F)cc2)c(=S)[nH]c1=O,.,.,.,.,.,/,/
CCCCCCCCn1sccc1=O,80,.,/,/,/,.,/
Cc1cc(=O)oc2c(C)c(OCC(=O)N3CCC(C(=O)O)(c4ccccc4)CC3)ccc12,.,.,.,.,.,/,/
CCOC(=O)C1(c2ccccc2)CCN(CCC(=O)Nc2cccc(Br)c2)CC1,54,/,/,/,/,.,77
COC(=O)c1ccc(NC(=O)CSc2nc3ccc(N4C(=O)C5C6C=CC(C6)C5C4=O)cc3s2)cc1 (stereo not drawn),69,.,.,.,.,.,/
CC1CCC/C=C/C2CC(O)CC2C(O)/C=C/C(=O)O1 (stereo not drawn),96,131,.,.,133,100,52
CC(C)(CN)CC(=O)O,.,.,.,.,.,/,/
O=c1c2ccccc2nc(Cc2ccccc2)n1-c1ccc(O)cc1,.,.,.,.,.,/,/
Clc1ccc(C(c2ccc(Cl)cc2)n2cc[n+](CC(OCc3ccc(Cl)cc3Cl)c3ccc(Cl)cc3Cl)c2)cc1 (stereo not drawn),100,107,/,/,/,70,.
CCCC[N+]12CCC(CC1)C(Cc1ccccc1)C2 (stereo not drawn),.,.,.,.,.,/,/
CCCCn1c(=O)c(C(=O)Nc2ccccc2S(N)(=O)=O)c(O)c2ccccc21,52,.,.,.,.,48,40
C[C@]12CC[C@H](O)C[C@H]1CC[C@@H]1[C@@H]2CC[C@]2(C)[C@@H](C3=CC(=O)OC3)CC[C@]12O,75,95,/,/,/,73,53
Cc1cccc(OP(N)(=O)Oc2cccc(C)c2C)c1C,.,.,.,.,.,/,/
c1ccc2c(c1)OCC(C1=NCCN1)O2 (stereo not drawn),57,.,.,.,.,.,/
COc1ccc2c(c1OC)CN1CCc3cc4c(cc3[C@H]1C2)OCO4,.,.,/,/,/,/,/
COC(=O)C1CN(C#N)N(c2ccc(Cl)cc2)C12c1ccccc1-c1ccccc12 (stereo not drawn),95,.,.,67,112,.,/
C/C(=C\c1ccc(N(C)C)cc1)[N+](=O)[O-],100,.,.,.,.,.,/
SMILES,Mdm2-MdmX inh,CSC inhib,T cruzi inh,SKKanGAS inh,aSyn UTR inh,Mdm2-MdmX conf,Full FLuc ctr
C=C1C(=O)O[C@H]2C[C@@H](C)[C@@H]3C=CC(=O)[C@@]3(C)C[C@H]12,100,89,.,.,.,96,53
CC(=NCC1CCCO1)c1c(O)n(-c2ccccc2C)c(=O)[nH]c1=O (stereo not drawn),.,.,.,.,.,/,/
Cc1cc([N+](=O)[O-])c2ccccc2[n+]1[O-],99,.,79,.,127,100,51
NNC(N)=O,.,.,/,/,/,/,/
O=c1[nH]c2ccccc2n1C1CCN(CCCC(c2ccc(F)cc2)c2ccc(F)cc2)CC1,66,98,.,.,.,.,/
CCOP(=O)(OCC)C(O)c1ccc2c(c1)OCO2 (stereo not drawn),.,.,.,.,.,/,/
CCn1nc(-c2ccccc2)nc2c(=O)n(C)c(=O)nc1-2,74,.,.,95,.,73,.
NC1CCc2cc(O)c(O)cc2C1 (stereo not drawn),.,.,/,/,/,/,/
COC(=O)C1=C(c2ccc(F)cc2OCc2ccccc2)C[C@@H]2CC[C@H]1N2C(=O)N1CCC(O)(c2ccc(Cl)cc2)CC1,69,/,/,/,/,.,/
Brc1ccc(-[n+]2c(-c3ccccc3)cc(-c3ccccc3)cc2-c2ccccc2)cc1,87,.,.,.,.,74,.
Cc1ccc(-c2nc(N(C)C3CCN(C)CC3)c3ccccc3n2)cc1,.,.,?,.,.,/,/
CCCc1c(C)nc(-c2ccc(C)cc2)nc1OC(=O)N(C)C,.,.,.,.,.,/,/
COc1ccc(Cn2c(N)c(C(=O)NCc3ccco3)c3nc4ccccc4nc32)cc1OC,.,.,/,/,/,/,/
Cc1ccc(N2C(=O)NC(=O)/C(=C\C=C\c3ccco3)C2=O)cc1C,/,.,.,.,.,/,/
COc1cccc(OP(=O)(Nc2ccccc2)Oc2cccc(OC)c2)c1,.,.,.,.,.,/,/
c1ccc(CN2CCN(Cc3ccc4ccccc4c3)CC2)cc1,.,.,.,.,.,/,/
CN(C)C(=O)O/N=C(\N)COc1ccc(C(C)(C)C)cc1,98,.,.,.,.,96,57
CN1CCN(Cc2ccccc2Sc2ccccc2)CC1,.,.,.,.,.,/,/
O=C1C=C2C=C[C@@H]3CC2(O1)[C@H]1CCCCN31,.,.,/,/,/,/,/
COC(=O)C1=C(c2cccc(OC)c2OC)C[C@@H]2CC[C@H]1N2C(=O)N1CCOCC1,.,.,.,.,.,/,/
CC(C)(C)c1ccc(O)c(N=Cc2c(O)ccc3ccccc23)c1,50,.,.,87,.,.,/
N[C@@H]1CCCC[C@H]1N.O=C(O)C(=O)O.[Pt],.,.,.,.,.,/,/
COC(=O)C1=C(c2ccc3ccccc3c2)C[C@@H]2CC[C@H]1N2C(=O)N1CCCCC1,.,.,/,/,/,/,/
CN(C)c1ccc(/C=C/[N+](=O)[O-])cc1,.,.,.,.,.,/,/
COc1cc2c(cc1OC)CN(c1ccc([N+](=O)[O-])c(C(F)(F)F)c1)CC2,59,.,.,.,.,.,/
Cc1ccc(-c2cc(-c3ccccc3)cc(-c3ccccc3)[n+]2-c2ccc(C(=O)O)cc2)cc1,.,.,.,.,.,/,/
